Screening data from PubChem BioAssay.
A selection: hits, their analogues and other compounds. The true share with any hit is near 2.4%.
HTRA1 inhibitor = inhibitors of human serine peptidase HTRA1; inhibition, % at 5.96 µM; 340,000 compounds, 0.5% hits; recombinant HTRA1, FP-rhodamine activity-based probe, fluorescence polarization; AID 504803; Q92743; in the data active means inhibition above about 36%;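 further: 0% = enzyme with DMSO and 100% = wells lacking enzyme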
mABHD4 FP = ABHD4 (mouse) inhibition, primary FP screen | 370,000 compounds, 0.54% hits | purified mABHD4, FP-Rh probe fluorescence polarization | Q8VD66 | inhibition, % at 8.92 µM;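 active means inhibition exceeding the mean over every tested compound plus 3 SD, cut at about 30% in these data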;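 further: 0% = plate median of compound wells and 100% = S159A mutant with DMSO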
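Assay system: mABHD4 protein; medium: HEPES pH 7.0, NaCl, Pluronic buffer; dosing: 8.92 µM, single dose; schedule: 45 min + 60 min at 25 °C; signal: FP readout, ex 525 nm / em 598 nm; read-out: normalized percent inhibition of probe labeling; repeats: single replicate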
PRMT1 inh = blocks human protein arginine methyltransferase 1; inhibition, % at 2.79 µM; 370,000 compounds, 1.3% hits; recombinant PRMT1, activity-based probe fluorescence polarization; AID 652257;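 active means inhibition above about 21% made by adding two undisclosed values, limit read from the data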
SIAE primary = inhibitors of human sialic acid acetylesterase SIAE. Q9HAT2. SIAE FP-Rh probe binding, fluorescence polarization. inhibition, % at 9.66 µM. 370,000 compounds, 0.69% hits. AID 1053197;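 active means inhibition above a cutoff: mean of compounds within the control limits plus 3 SD of those, cut at about 17% in these data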;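 further: 0% = plate median of compound wells and 100% = probe without SIAE protein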
JMJD2C inh = blocks human GASC-1 demethylase activity; 330,000 compounds, 0.069% hits; inhibition, % at 2.35 µM; Q9H3R0; GST-JMJD2C(1-420) H3K9me3 demethylation, DELFIA europium;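 active means more than half of a compound's replicate wells show inhibition beyond 50%, single wells judged on their own value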;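 further: signal counts dimethyl H3K9 product captured on neutravidin plate; 0% = median of DMSO wells and 100% = 0.3 times that DMSO median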
Target sequence (Q9H3R0 1-420 limits assumed): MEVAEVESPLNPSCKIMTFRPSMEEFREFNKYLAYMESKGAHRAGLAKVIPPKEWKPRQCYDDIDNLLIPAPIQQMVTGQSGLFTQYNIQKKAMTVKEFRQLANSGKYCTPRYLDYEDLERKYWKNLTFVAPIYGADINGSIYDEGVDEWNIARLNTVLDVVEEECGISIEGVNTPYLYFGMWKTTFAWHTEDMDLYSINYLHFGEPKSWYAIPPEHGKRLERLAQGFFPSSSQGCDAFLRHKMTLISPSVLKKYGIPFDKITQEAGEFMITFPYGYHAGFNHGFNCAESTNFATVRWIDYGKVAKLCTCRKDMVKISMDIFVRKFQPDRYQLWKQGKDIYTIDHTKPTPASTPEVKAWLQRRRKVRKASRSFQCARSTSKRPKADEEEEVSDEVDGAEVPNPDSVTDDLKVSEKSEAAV
mABHD4 conf = ABHD4 (mouse) inhibition, FP confirmation | inhibition, % at 8.92 µM | shares compounds with mABHD4 FP | 1,800 compounds, 55% hits | purified mABHD4, FP-Rh probe fluorescence polarization;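 active means mean inhibition across replicates above the hit cutoff set in the primary screen, cut at about 30% in these data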;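 further: 0% = wild-type ABHD4 with DMSO and 100% = catalytically dead S159A mutant with DMSO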
Numbers without * were called inactive; · = no result given; ! = a repeat was not active.

SMILES	HTRA1 inhibitor	mABHD4 FP	PRMT1 inh	SIAE primary	JMJD2C inh	mABHD4 conf
COc1ccc(S(=O)(=O)N2CCCCCC2)cc1C(=O)N1CCN(c2ccccc2C)CC1	-19	9	-2	2	-6	·
COc1cccc(-c2cnc3c(NC=O)cc(-c4ccccc4Oc4ccccc4)cn23)c1	·	-9	3	-8	·	·
Cc1ccc(-c2nc3c(Br)cc(C)cn3c2Cc2cccc(Cl)c2)cc1	·	-40	-4	-5	·	·
CC(C)(C)c1ccc(-c2csc(N3CCC(C(N)=O)CC3)n2)cc1	·	35*	2	4	·	37*
Cc1cccc(Nc2ccc(C(=O)O)cc2[N+](=O)[O-])c1C	6	37*	6	-1	-2	30*
Cc1c(CCOC(=O)C2C3CC4CC(C3)CC2C4)sc[n+]1CC(=O)c1ccc(Br)cc1 (stereo unspecified)	-68	32*!	-1	-1	-7	36*
C=CCN(CC#CC1=CCCCC1)CC1CC1	·	5	-4	1	·	·
O=C(Nc1cc([N+](=O)[O-])ccc1O)c1ccc2c(c1)C(=O)N(Cc1ccco1)C2=O	4	38*	8	2	39	51*
CN(CCOC(=O)c1cc2ccccc2o1)C1CN(Cc2cn(Cc3ccccc3F)nn2)S(=O)(=O)C1 (stereo unspecified)	·	2	2	4	·	·
COc1ccc(/C=N/Nc2snc(SC)c2C#N)cc1OC	2	35*	7	-4	-7	34*
COC(=O)CCC1NC(=O)C(Cc2c[nH]c3ccccc23)NC(=O)C2CC(=O)OC(C)C(NC(=O)C(C)NC(=O)C3CCCN3C(=O)C3CCCN3C(=O)C(C)NC(C)=O)C(=O)NC(CC(C)C)C(=O)NC(CCCCNC(=O)CCC(C(=O)NC(Cc3ccc(O)cc3)C(=O)O)NC1=O)C(=O)NC(Cc1c[nH]c3ccccc13)C(=O)N1CCCC1C(=O)NC(CO)C(=O)N2 (stereo unspecified)	·	6	-3	7	·	·
CCN(C(=O)COc1ccccc1C(=O)NCc1ccccc1)C1CCS(=O)(=O)C1 (stereo unspecified)	-5	-1	0	1	-2	·
Cc1cc2c(cc1C)N(C(=O)CSC1=NCCS1)C(C)(C)c1ssc(=S)c1-2	30	37*	7	9	6	14
O=C(CSc1n[nH]c(=O)[nH]c1=O)Nc1ccc2c(c1)C(=O)c1ccccc1C2=O	5	38*	5	-3	2	56*
CCOc1ccccc1NC(=O)CCC(=O)O	1	1	0	-5	0	·
Brc1ccc2[nH]c3c(N4CCc5ccccc5C4)ncnc3c2c1	·	·	·	·	5	·
CCCCCCSc1ccc(-c2nc3ccccn3c2NCCCC)cc1	0	44*	1	5	-8	50*
CCc1nc(N)nc(N)c1-c1ccc(Cl)c([N+](=O)[O-])c1	-3	-2	4	1	·	·
COC(=O)CN=Cc1c(C)[nH]n(-c2ccccc2)c1=O	-4	1	-2	-1	15	·
Cc1ccc(Cn2c(=O)c3c(nc4n3CCN4Cc3ccco3)n(C)c2=O)cc1	-5	-2	-3	4	-8	·
CC(=O)N1N=C(c2cccc(O)c2)CC1c1cccs1 (stereo unspecified)	0	36*	-2	2	12	-4
CN1CCN(c2ccc(S(=O)(=O)N3CCCCC3)cn2)CC1	4	-8	-1	4	-1	·
O=C(CN1CCN(C(=O)C2CCN(C(=O)/C=C/c3ccccc3)CC2)CC1)Nc1ccc(F)cc1	5	-7	-6	-3	·	·
O=C1C=C(Nc2ccc(O)cc2)CC(c2ccco2)C1 (stereo unspecified)	26	44*	8	-6	6	19
O=C(Nc1nc2ccccc2s1)c1ccccc1	0	-14	-5	-4	-2	·
SMILES	HTRA1 inhibitor	mABHD4 FP	PRMT1 inh	SIAE primary	JMJD2C inh	mABHD4 conf
O=[N+]([O-])c1ccc(SCCc2ccccn2)cc1	0	3	14	3	-5	·
COc1cc2c(cc1OC)/C(=C/C#N)NC(C)(C)C2	-2	5	1	7	7	·
COc1ccc(CNC(=O)COc2cc3c(c4oc(=O)cc(C)c24)CCC(C)(C)O3)c(OC)c1	·	13	-2	-13	·	·
COc1ccc(CCNc2ccc(C(=O)O)cc2[N+](=O)[O-])cc1OC	-17	45*	-2	5	-4	43*
COC(=O)C1CN(Cc2cn(Cc3ccc(C)cc3)nn2)CCS(=O)(=O)N1Cc1ccc(Cl)cc1 (stereo unspecified)	·	-1	-2	6	·	·
CCn1c(/C=C/Nc2ccccc2)[n+](CC)c2ccc(Cl)cc21	0	3	1	2	0	·
Cc1nn(-c2ccccc2)c(N2CCCC2)c1/C=N/NC(=S)Nc1ccccc1C(F)(F)F	-2	54*	-1	6	1	57*
COC(=O)C1CN(C2CCCC2)CCS(=O)(=O)N1Cc1ccccc1 (stereo unspecified)	·	2	1	-3	·	·
OCC[C@H]1C[C@@H](O)[C@H](O)[C@]2(OCCc3ccccc32)O1	8	35*	1	0	-7	1
O=S(=O)(Nc1cccc2c1ccc1cccn12)c1cccs1	14	34*	16	10	-21	8
O=C(Nc1ccc(Cc2ccncc2)cc1)c1cccc([N+](=O)[O-])c1	-9	1	-1	1	4	·
COc1ccc(CN2CCC(N3CC(C)OC(C)C3)CC2)c(OC)c1OC (stereo unspecified)	12	32*	2	3	-4	11
CC(=O)Nc1ccc(Nc2nc3ccccc3nc2NS(=O)(=O)c2ccc(Cl)c([N+](=O)[O-])c2)cc1	32	49*	4	16	·	68*
CC(=O)OCCNc1cc(N2CCN(C)CC2)c2noc3c2c1C(=O)c1ccccc1-3	25	32*	3	16	·	1
Nc1cccc2[nH]c(=O)c3ccccc3c12	9	31*	6	16	·	12
Cc1c(-c2ccc(F)cc2)nc(N)c(C#N)c1-c1ccco1	3	-2	1	-9	-1	·
CCOC(=O)[C@@]12CCCC=C1N(CCc1ccc(Cl)cc1)C(=O)[C@H]2CC(=O)N1CCCC1	·	3	1	3	·	·
CCOc1ccc(NC(=O)CSc2nc3ccsc3c(=O)n2CCCCCC(=O)O)cc1	0	1	1	-3	·	·
O=C(NC1CCCCN(Cc2cccc(C(F)(F)F)c2)C1=O)c1cccc(F)c1 (stereo unspecified)	·	0	0	0	·	·
Oc1cc2c(cc1O)C1c3ccc(O)c(O)c3OCC1(O)C2 (stereo unspecified)	25	30*	55*	0	·	23
CC1(C(=O)NS(=O)(=O)c2ccc(C#N)cc2)CCN1C(=O)Cc1ccc(Cl)cc1Cl (stereo unspecified)	·	3	4	1	·	·
CCOc1ccc(Nc2ccc(C(=O)O)cc2[N+](=O)[O-])cc1	1	60*	-6	6	12	45*
